Compounds with a hit are over-represented: about 7.2% of the library has one in this group of screens.
DAT uptake mod: changed hDAT dopamine uptake under cocaine IC80, either direction, primary screen, cocaine antagonist project, cell-based, LLC-PK1 hDAT, [14C]-dopamine uptake, MLSMR; LLC-PK1 hDAT cells, [14C]-dopamine uptake with cocaine IC80; actives deviate in either direction; B-score at 10 µM; 110,000 tested, 1.3% active; AID 449768, 2010;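 active = Z score or B-score, a plate-position-corrected score, falls beyond the plate's 99.7% confidence bounds, in either direction; inactive = both scores lie inside the 99.7% bounds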
D1 allo mod: D1 CRE-luciferase signal change, two-sided – cell-based, HEK293 D1, dopamine EC30, D1 allosteric modulator project, primary screen; 58,000 tested, 5.9% active; B-score at 10 µM; dopamine EC30 potentiation; actives deviate in either direction; D(1A) dopamine receptor (Homo sapiens), P21728;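 active = luminescence count or its row- and column-corrected plate score outside the 99.7% band of the plate's sample wells, on either side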
Target sequence (P21728 whole entry, looked up): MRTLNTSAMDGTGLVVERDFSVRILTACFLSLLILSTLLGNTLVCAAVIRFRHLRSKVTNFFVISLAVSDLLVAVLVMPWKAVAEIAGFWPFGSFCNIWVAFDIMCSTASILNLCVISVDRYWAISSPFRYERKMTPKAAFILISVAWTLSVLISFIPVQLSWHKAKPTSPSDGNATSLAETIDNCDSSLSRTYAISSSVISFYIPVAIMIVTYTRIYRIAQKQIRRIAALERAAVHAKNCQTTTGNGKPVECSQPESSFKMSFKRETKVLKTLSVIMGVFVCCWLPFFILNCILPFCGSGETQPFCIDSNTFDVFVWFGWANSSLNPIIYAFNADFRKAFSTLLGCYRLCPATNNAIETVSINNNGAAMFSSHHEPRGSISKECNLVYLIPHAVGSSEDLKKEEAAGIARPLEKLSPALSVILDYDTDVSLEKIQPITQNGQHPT
M1 agonist: M1 muscarinic receptor agonists, primary screen, CHO-M1 cells, Fluo-4 calcium, agonist mode. B-score at 10 µM. Muscarinic acetylcholine receptor M1. AID 626, 2007. Fluo-4 calcium fluorescence; active compounds read high. 64,000 tested, 3% active;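 active = fluorescence rise, raw or as B-score row- and column-corrected plate score, outside the 99.7% band of its plate's samples, either direction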
M1 antag: antagonists of rat M1 muscarinic receptor. Muscarinic acetylcholine receptor M1 (Rattus norvegicus), P08482. CHO-M1 cells, Fluo-4 calcium, ACh EC80 antagonist mode; active compounds read low. B-score at 10 µM. 64,000 tested, 3.4% active;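 active = calcium fluorescence response, raw or row-and-column corrected B-score, differing from the plate sample mean either way at a set confidence level, mostly lower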
BAP1 block: inhibitors of BAP1 deubiquitinase, primary screen, biochemical, Ub-AMC fluorescence, kinetic. recombinant BAP1, Ub-AMC hydrolysis fluorescence kinetic; active compounds read low. AID 436, 2006. calls only at 20 µM. Ubiquitin carboxyl-terminal hydrolase BAP1 (Homo sapiens), Q92560. 72,000 tested, 0.48% active;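 active = activity remaining at or below 50% of control, provided the compound also passes the data quality filters; inactive = the rest, including low values that fail the filters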
HEK293 NFkB inh: inhibitors of PMA/ionomycin-induced NF-kB reporter, primary screen, antigen receptor NF-kB inhibitor project, cell-based, HEK-293 luciferase reporter, luminescence. HEK-293 NF-kB luciferase reporter. inhibition, % at 3 µM. 62,000 tested, 0.21% active;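 active = inhibition above the mean of all tested compounds plus 3 SD, cut at about 40% in these data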
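System: NF-kB luciferase reporter HEK-293 cells | Replication: Single test | Control set: DMSO vs reference inhibitor | Evaluation: % inhibition | Schedule: 1 h pretreatment, 16 h stimulation, 37 °C | Probe or stimulus: PMA with ionomycin | Compound dosing: One dose, 3 µM | Detection: Luciferase luminescence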
D1 PAM confirm: D1 receptor positive allosteric modulators, retest, confirmation, cell-based, HEK293 D1, CRE-luciferase, duplicate. 2,200 tested, 88% active. dopamine EC30 potentiation; active compounds read high. shares compounds with D1 allo mod. luminescence at 10 µM;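 active = luminescence in either of two replicates above the same-plate mean plus 3 SD of the low-dose dopamine control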
D1 ag no DA: D1 receptor agonism without dopamine, confirmation, mechanism study for D1 allosteric modulator project, cell-based, HEK293 D1, CRE-luciferase, secondary assay 1 | luminescence at 10 µM | 1,900 tested, 0.8% active | AID 646, 2007 | shares compounds with D1 allo mod | luminescence, no dopamine; active compounds read high; in the data active = luminescence above about 3900
Isoprot counter: isoproterenol response counter-screen activity for D1 modulators; shares compounds with D1 allo mod; HEK293 D1 CRE-luciferase, isoproterenol EC30 counter-screen; calls only at 10 µM; 2,200 tested, 63% active;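 active = luminescence in either replicate above plate mean of wells with a partly effective reference agonist dose plus 3 SD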;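 note: isoproterenol raises cAMP through native beta-adrenoceptor Gs so signal bypasses D1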
Each line names hits and unclear results; the compound was inactive in the other large screens (follow-up assays come after a bar, where shown).

Cn1c(C(=O)NCCN2CCOCC2)cc2c(=O)n(C)c3ccccc3c21	none
CCOC(=O)C1CCN(c2ncnc3c2cnn3-c2ccccc2)CC1	none
CC1CCCN(c2nc3c(c(=O)[nH]c(=O)n3C)n2Cc2ccccc2Cl)C1 (centres undefined)	D1 allo mod 4.5 | D1 PAM confirm 12012 | Isoprot counter active
c1ccc2c(c1)ccc1nnc(-c3ccc4c(c3)OCO4)n12	D1 allo mod 22 | D1 PAM confirm 24948 | D1 ag no DA inactive | Isoprot counter active
Cc1ccc(C)c(NC(=S)c2ccccn2)c1	none (no result: D1 allo mod, M1 agonist, M1 antag, BAP1 block, HEK293 NFkB inh)
N#CCSc1nc(N)c(C#N)c(C2CCCCC2)c1C#N	D1 allo mod 9 | D1 PAM confirm 13172 | Isoprot counter active
O=C(Nc1ccc(Cl)cc1)c1cc(S(=O)(=O)N2CCOCC2)ccc1Cl	none (no result: DAT uptake mod, D1 allo mod, M1 agonist, M1 antag, HEK293 NFkB inh)
Cc1cc(C(=O)Nc2ccc(S(=O)(=O)Nc3onc(C)c3C)cc2)c(C)o1	D1 allo mod 2.9 | D1 PAM confirm 8272 | D1 ag no DA inactive | Isoprot counter active
CC(=O)Oc1cccc(C(=O)Nc2nccs2)c1	none (no result: DAT uptake mod, D1 allo mod, M1 agonist, M1 antag, HEK293 NFkB inh)
CCOC(=O)C1CCCN(c2nc3ccccc3nc2C(C#N)C(=O)OCC)C1 (centres undefined)	D1 allo mod 3 | D1 PAM confirm 8656 | D1 ag no DA inactive | Isoprot counter inactive
CC1N=C2c3ccccc3N=C(SCc3cc(=O)n4cc(Cl)ccc4n3)N2C1=O (centres undefined)	D1 allo mod 4.2 | D1 PAM confirm 10900 | D1 ag no DA inactive | Isoprot counter active
CCCC1(c2ccccc2)NC(=O)N(CC(=O)c2[nH]c(C)c(C(=O)OCC)c2C)C1=O (centres undefined)	D1 allo mod 7 | D1 PAM confirm 8616 | D1 ag no DA inactive | Isoprot counter active
COC(=O)c1nc(N)sc1-c1ccccc1	D1 allo mod 11 | D1 PAM confirm 21800 | D1 ag no DA inactive | Isoprot counter active
COc1cccc(CNc2ccc(S(=O)(=O)Nc3nccs3)cc2)c1O	D1 allo mod 12 | D1 PAM confirm 14616 | D1 ag no DA inactive | Isoprot counter active
O=C(c1cccc2ccccc12)N1CCN(CC2CC=CCC2)CC1 (centres undefined)	D1 allo mod 4.6 | D1 PAM confirm inactive | D1 ag no DA inactive | Isoprot counter inactive
COc1ccc(C=Nc2ccc3c(c2)c2nc4ccccc4nc2n3C)c(O)c1	none (no result: DAT uptake mod, D1 allo mod, M1 agonist, M1 antag, HEK293 NFkB inh)
c1ccc2c(c1)oc1c(Nc3ccc4c(c3)OCO4)ncnc12	D1 allo mod 3.1 | D1 PAM confirm 6592 | Isoprot counter active
Cc1ccc(NC(=O)C(C(C)C)N2C(=O)c3ccccc3C2=O)c(C)c1 (centres undefined)	none (no result: DAT uptake mod, D1 allo mod, M1 agonist, M1 antag, HEK293 NFkB inh)
CN(C)S(=O)(=O)c1ccc2nc(NC(=O)c3cccs3)sc2c1	none (no result: D1 allo mod, M1 agonist, M1 antag, BAP1 block, HEK293 NFkB inh)
Cn1ccccc1=Nc1cccc[n+]1C	none (no result: DAT uptake mod, D1 allo mod, M1 agonist, M1 antag, HEK293 NFkB inh)
CCOC(=O)C(CCSC)NC(=O)CN (centres undefined)	D1 allo mod 4.8 | D1 PAM confirm inactive | D1 ag no DA inactive | Isoprot counter inactive
CCCCn1c(SCC(N)=O)nc2c1c(=O)[nH]c(=O)n2C	none (no result: DAT uptake mod, D1 allo mod, M1 agonist, M1 antag, HEK293 NFkB inh)
Cc1nc(N2CCOCC2)c2cc(-c3ccccc3)sc2n1	D1 allo mod 7.9 | D1 PAM confirm 14040 | D1 ag no DA inactive | Isoprot counter active
COc1ccc(Cn2c(=O)n(Cc3ccco3)c(=N)c3c4c(sc32)COC(C)(C)C4)cc1	D1 allo mod 21 (no result: BAP1 block) | D1 PAM confirm 22180 | D1 ag no DA inactive | Isoprot counter active
CCNc1ccc(C(F)(F)F)c([N+](=O)[O-])c1	none (no result: DAT uptake mod, D1 allo mod, M1 agonist, M1 antag, HEK293 NFkB inh)
Cc1ccc(NC(=O)c2cc(C)on2)cc1	none
COc1cccc(C2=CC(c3ccc(OC)c(OC)c3OC)n3nnnc3N2)c1 (centres undefined)	D1 allo mod 19 | D1 PAM confirm 12516 | Isoprot counter active
NS(=O)(=O)c1ccc(CCNC(=O)C2CCCCN2S(=O)(=O)c2ccccc2)cc1 (centres undefined)	D1 allo mod 3.5 | D1 PAM confirm inactive | D1 ag no DA inactive | Isoprot counter inactive
CCn1c(N2CCN(CC(=O)c3c(C)n(C)c4ccccc34)CC2)nc2c1c(=O)[nH]c(=O)n2C	D1 allo mod 3.5 | D1 PAM confirm 8636 | D1 ag no DA inactive | Isoprot counter active
COc1ccc(C2(CNC(=O)Cc3ccccc3)CCCC2)cc1OC	none (no result: D1 allo mod, M1 agonist, M1 antag, BAP1 block, HEK293 NFkB inh)
COc1ccc2cc3cc(C(=O)NCCCN4CCOCC4)oc3nc2c1	none
CCC(C)NC(=O)CS(=O)Cc1nc(-c2cccc(C)c2)oc1C (centres undefined)	D1 allo mod 4.5 | D1 PAM confirm inactive | D1 ag no DA inactive | Isoprot counter inactive
Cc1ccc2nc(N3CCC(C(=O)O)CC3)nc(-c3ccccc3)c2c1	D1 allo mod 6.5 | D1 PAM confirm 10876 | D1 ag no DA inactive | Isoprot counter active
Cn1c(=O)c2c(nc(NCc3ccc4c(c3)OCO4)n2Cc2ccccc2)n(C)c1=O	none (no result: D1 allo mod, HEK293 NFkB inh)
COc1ccc(C(=O)CSc2nc(C)cc(C)c2C#N)cc1	none (no result: DAT uptake mod, D1 allo mod, M1 agonist, M1 antag, HEK293 NFkB inh)
Cn1c(=O)[nH]c(=O)c2c1nc(N1CCCCCC1)n2CCCSc1nc2ccccc2o1	D1 allo mod 7.3 | D1 PAM confirm 7696 | D1 ag no DA inactive | Isoprot counter active
N#Cc1sc2nc3c(c(-c4ccco4)c2c1N)CCCC3	D1 allo mod 9.6 | D1 PAM confirm 12060 | D1 ag no DA inactive | Isoprot counter active

From PubChem BioAssay
